Reference: the EternaBench riboswitch data

Test system: MS2 coat protein
Assay: apparent Kd, MS2 coat protein; higher = weaker binding; RNA-MaP array
Outline: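 Designed RNAs were transcribed on an Illumina sequencing chip from sequenced DNA templates. They were incubated at room temperature with fluorescently labeled MS2 coat protein at 1.5 nM to 3 μM, for 0.8–1.5 h at the lowest to 10–20 min at the highest concentrations, in Tris-HCl pH 7.5 buffer with KCl, MgCl2, BSA, DTT, tRNA and Tween20, with or without input ligand. Apparent Kd is the median of per-cluster binding-curve fits. Designs measured on fewer than 10 clusters were excluded.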

[1] = designed as: ON switch for flavin mononucleotide, no ligand
[2] = ligand present: flavin mononucleotide, designed as: ON switch for flavin mononucleotide
[3] = designed as: OFF switch for flavin mononucleotide, no ligand
[4] = ligand present: flavin mononucleotide, designed as: OFF switch for flavin mononucleotide
[5] = designed as: ON switch for theophylline, no ligand
[6] = ligand present: theophylline, designed as: ON switch for theophylline

Sequence	apparent Kd [1] [nM]	apparent Kd [2] [nM]	apparent Kd [3] [nM]	apparent Kd [4] [nM]	further results
GAACGGAGAGAAGGAUAUGGCAUAUUGCCUCACAUGAGGAUCACCCAUGUCAAGACAAAGCGAUCCCAGAAGGUCUCACAACAU	60.1	26.8	–	–	–
CCCGGUGAUGUCAAACAUGAGGAUCACCCAUGUCUUCACCAUAGAAGGCGCUUUAUUCUAGCUAGCGAGGAUAUAUGGUUUCAG	–	–	39.6	44.6	–
GCUUAGAAACCUGAUACCAGUCAGCCCUAUGACAUGAGGAUCACCCAUGUGAUACUCACGGACCCUUGGCAGCAGGGUCGAUUAC	–	–	–	–	apparent Kd [5]: 695 nM; apparent Kd [6]: 429 nM
AUGUGAUAGGAGAAGGGCUGUCCAUGGACAUCACAGUACAUCCACAUGAGGAUCACCCAUGUUAAGCAGGAUAUCCUGUCGUGU	–	–	27.2	58.9	–
CUAACACAUGAGGAUCACCCAUGUUAGGAUAUCAGCUGCAGCGCUCGACUGCAAUUUAUGAGAAGGAACUGUGG	–	–	17.5	24.2	–
CCGUCACAUGAGGAUCACCCAUGUGGUGAUACCAGCAGUCGACCCUGCCCUUGGCAGCACAUUAUCAUAAAAGCAAUCAGCAACG	–	–	–	–	apparent Kd [5]: 156 nM; apparent Kd [6]: 149 nM
CACUGGUACGAGAAGGCACCUGAAGUUGAGAAGUGAGGAUAUCGAAAUAAACACAUGAGGAUCACCCAUGUGAUCCAAGGACGA	–	–	121	91.6	–
UGGAUUCGACAAGGAUAUGGUAGUCAUAGCACAUGAGGAUCACCCAUGUUAAAGCAAAACAAAGUCCAGAAGGUGUAAGUACGG	11.7	9.43	–	–	–
UGUAGCCGCGAGAAGGUAAGCUAAGGAUGUGGUAUCAACGACUACAUGAGGAUCACCCAUGUGCUUAAGGAUAUCGAGGUGGAG	62.5	104	–	–	–
AACAUUAGAGGAUAUAUCAUCUUUCACAUGAGGAUCACCCAUGUUCCUCAGUGUUAGUGUAUAGAAGGCUAAGACA	–	–	279	26.9	–
UCAGUGUCAGGAUAUUCUAACGAGGGUAGUGCGCCCUUUGUGAAGAAGGGACAUGAGGAUCACCCAUGUACUUG	–	–	51.2	125	–
UCAGGUCCGAAGAAGGCGAAGCAACAUUACUAUCGAGGAUAUUCUACAUGAGGAUCACCCAUGUCACCAUCGAUGACAGAGAAU	–	–	7.65	7.93	–
UCAUCACAUGAGGAUCACCCAUGUCGUAGGUGAUCAGGAUAUGCCUAUGCCUCCAUGGCGGCAGAAGGGAUGCGGG	795	603	–	–	–
AAUUGGUGACUAGGAUAUUAGGGAUGGCCGUACUAAGAAGGAGUCGUGCUAACAUGAGGAUCACCCAUGUAUUGGAAGCCUUAA	–	–	15.5	13.4	–
CGCCGUACGUCAGGAUAUCACAAUUGGAUCCAUCACAUGAGGAUCACCCAUGUUUACAAGUAGAAUGAGAAGGGACAAGGAUAA	49.3	43.8	–	–	–
UAGUCGUGGGCAGGAUAUCACUUUAUGCCAAUAUGAGAAGGGCCGGUGACAAGGCGGGCGACCACAUGAGGAUCACCCAUGUAC	–	–	79.6	47.9	–
GCCGUUCGAGAGAAGGUUGUACGCGCCACGCGCACAUGAGGAUCACCCAUGUCCUCCAAACUCACAAAGGAUAUCUUAAGAACA	–	–	415	508	–
CAUUUCUUCACAGGAUAUGCCGUACAUGAGGAUCACCCAUGUGGGUGGGCGUAGCACUGUAGUGCGCAGAAGGGUGGAUCCGAC	–	–	113	79.2	–
CCAGGGCUCGAGAAGGCCCGCGCGGUUCAGUACGUAGGUACAUGAGGAUCACCCAUGUCGGAUUGGGAGGAUAUCGAUUCUUGU	335	80.1	–	–	–
GGUGAGUCAGGAUAUUGUGCAUUUGAGACCCACACGGGACACAAGAAGGGACAUGAGGAUCACCCAUGUGCUCA	–	–	9.73	12.8	–
GGUUGACAUGAGGAUCACCCAUGUGAGGAUAUAACAAGUGGGAGCUCUCCAUGAAAAGUUAGAAGGCACUUGGU	–	–	61.8	52.9	–
AGUGGUGCAACUGAUACCAGAUUUAUACGAGACAUGAGGAUCACCCAUGUCGAAAGACAAAUCCCUUGGCAGCAGACACGAUCCC	–	–	–	–	apparent Kd [5]: 9.42 nM; apparent Kd [6]: 8.85 nM
CCAGGGCGAAACAUGAGGAUCACCCAUGUCCUAGCAACGAUGAGAAGGGUAAACACAAUGUCUUUACAGGAUAUCAACCAUACG	11.2	7.6	–	–	–
GUAUACAUGAGGAUCACCCAUGUCGUUCUCUUGAGAUGAACAGAGGAUAUGUGAGUAAUAGCGUGACAGAAGGCUGGACAUGAU	–	–	27.7	16.9	–
AGCUCACAUGAGGAUCACCCAUGUCAAUUGUCAUCCUAUUGUAGAAGGCCGACACUGAUAUUAACGGAGGAUAUACGAGACAAU	15.2	7.85	–	–	–
UUAUUGGUAGGAUAUACAUGAGGAUCACCCAUGUGUCACGCAAAUUAGUAUGUCAAAUGUAGAAGGACCAAAUA	–	–	20.5	30.2	–
